Article PMC4860949 (Bioorganic & medicinal chemistry, 2016)
Several values for one entry are separate records, joined by “and”; a condition that tells them apart may be missing. Equal values may be shown once. Entries after “also recorded” stand apart in the source; their conditions may differ.

Columns and labels:
[1] = tested on: Dd2 drug-resistant strain of P. falciparum; experiment: Antimalarial bioassay: 72 h in vitro parasite growth assay, SYBR Green I; format: cell-based, Plasmodium falciparum; conditions: for Antiplasmodial activity (in words): Dd2 drug-resistant strain of P. falciparum; for Concentration at which compound was inactive in antimalarial assay: Dd2 strain, inactive at this (highest tested) dose
In short: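 Ring-stage Dd2 cultures (1% hematocrit, 1% parasitaemia) were grown for 72 h with increasing test compound concentrations at 37 °C in a humidified chamber under low oxygen (5.06% CO2, 4.99% O2, 89.95% N2). Viability was measured by SYBR Green I DNA quantitation. IC50 came from nonlinear regression as the mean of three independent determinations in duplicate, ± S.E.M. Artemisinin served as positive control.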

[2] = tested on: HEK293 (Human Embryonic Kidney) cells; experiment: In vitro cytotoxicity against HEK293 cells; format: cell-based; conditions: 24 h
[3] = tested on: 3D7 strain of P. falciparum; conditions: chloroquine-sensitive strain; cited from earlier work

Row | SMILES | Antiplasmodial activity (in words) [1] | Concentration up to which no inhibition/toxicity to HEK cells was detected [2] [µM] | Antiplasmodial activity (in words) ([1]; listed as Betulinic acid (3)) | Inhibition of 3D7 strain of P. falciparum (in words) [3] | Concentration at which compound was inactive in antimalarial assay [1]
1 | CCCCCC(=O)c1c(O)cc(O)c2c1OC1=C(C(=O)C(C)(C)C(=O)C1(C)C)C2CC(C)C (racemic) [Compound 1, (±)-4,9-dihydro-6,8-dihydroxy-2,2,4,4-tetramethyl-5-hexanoyl-9-isobutyl-1H-xanthene-1,3(2H)-dione] | strong antiplasmodial activity; also recorded: strong antimalarial activity | 3.125 | – | – | –
2 | CC(C)=CCCC1=CCC2(C(=O)C(C)(C)C(=O)C(C)(C)C2=O)C(CC(C)C)C1 (racemic) [Compound 2, (±)-2,2,4,4-tetramethyl-11-isobutyl-9-(4-methyl-3-penten-1-yl)-spiro[5.5]undec-8-ene-1,3,5-trione] | moderate antiplasmodial activity | 100 | – | – | –
3 | C=C(C)[C@@H]1CC[C@]2(C(=O)O)CC[C@]3(C)[C@H](CC[C@@H]4[C@@]5(C)CC[C@H](O)C(C)(C)[C@@H]5CC[C@]43C)[C@@H]12 [Compound 3, betulinic acid] | – | – | moderate inhibitory effect | inhibit | –
4 | C[C@H]1[C@H](C)CC[C@]2(C(=O)O)CC[C@]3(C)C(=CC[C@@H]4[C@@]5(C)CC[C@H](O)C(C)(C)[C@@H]5CC[C@]43C)[C@H]12 [Compound 5, ursolic acid] | inactive | – | – | – | 40 µM
5 | CCCCCC(=O)c1c(O)cc(O)cc1O [Compound 6, 1-(2,4,6-trihydroxyphenyl)-1-hexanone] | inactive | – | – | – | 90 µM and 80 µM
